From ChEMBL document CHEMBL3865785, “Dopaminergic isoquinolines with hexahydrocyclopenta[ij]-isoquinolines as D2-like selective ligands” (Eur J Med Chem, 2016)

Columns and labels:
Homo sapiens = organism: Homo sapiens; test: Selectivity ratio of Ki for D1-like dopaminergic receptor (unknown origin) in striatal membranes to Ki for D2-like dopaminergic receptor (unknown origin) in striatal membranes; type: cell membranes
[1] = Displacement of [3H]raclopride from D2-like dopaminergic receptor (unknown origin) in striatal membrane measured after 1 hr by liquid scintillation counting method; type: cell membranes, Homo sapiens, Striatum
Outline: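 Striatal membranes washed by four 20000 g centrifugations. Resuspended in Tris buffer with 120 mM NaCl, 5 mM KCl, 1 mM CaCl2, 1 mM MgCl2, 0.1% ascorbic acid. 200 µg protein incubated 1 h at 25 °C with 0.5 nM (final) [3H]raclopride plus drug. Nonspecific binding defined with 50 µM apomorphine. Filtration, scintillation counting. Mean ± SEM, n = 3.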

[2] = Displacement of [3H]SCH23390 from D1-like dopaminergic receptor (unknown origin) in striatal membrane measured after 1 hr by liquid scintillation counting method; type: cell membranes, Homo sapiens, Striatum
Outline: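 Striatal membranes homogenized in 50 mM Tris-HCl pH 7.4, centrifuged twice at 20000 g. Resuspended in Tris with 5 mM MgSO4, 0.5 mM EDTA, 0.02% ascorbic acid. 100 µg protein incubated 1 h at 25 °C with 0.25 nM (final) [3H]SCH 23390 plus drug. Nonspecific binding defined with 30 μM SK&F 38393. GF/B filtration, scintillation counting. Mean ± SEM, n = 3.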

[3] = Induction of apoptosis in human neutrophils assessed as early apoptotic cells at 30 uM measured after 24 hrs by Annexin-V-FITC/propidium iodide staining-based flow cytometric analysis (reference value: 1.1%); type: cell-based; details: neutrophil
[4] = Cytotoxicity against HUVEC assessed as reduction in cell viability at 30 uM measured after 24 hrs by MTT assay relative to control; type: toxicity, cell-based; details: human
Outline: (§1)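 Neutrophils isolated from healthy-donor buffy coats by Ficoll-Hypaque gradient; HUVEC from collagenase isolation, passage ≤1. Cells at 10^5 per 100 µL supplemented RPMI, incubated 24 h at 37 °C with or without compound (30 μM). MTT added (solution made at 2 mg/mL in PBS), further 3 h at 37 °C; colorimetric readout vs vehicle. Mean ± SEM, n = 3 independent experiments.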

[5] = Induction of apoptosis in human neutrophils assessed as late apoptotic cells at 30 uM measured after 24 hrs by Annexin-V-FITC/propidium iodide staining-based flow cytometric analysis (reference value: 0.06%); type: cell-based; details: neutrophil
[6] = Induction of apoptosis in human neutrophils assessed as necrotic cells at 30 uM measured after 24 hrs by Annexin-V-FITC/propidium iodide staining-based flow cytometric analysis (reference value: 5.33%); type: cell-based; details: neutrophil
[7] = Induction of apoptosis in HUVEC at 30 uM measured after 24 hrs by Annexin-V-FITC/propidium iodide staining-based flow cytometric analysis; type: cell-based; details: human
[8] = Induction of apoptosis in human neutrophils assessed as viable cells at 30 uM measured after 24 hrs by Annexin-V-FITC/propidium iodide staining-based flow cytometric analysis (reference value: 93.52%); type: cell-based, Neutrophil; details: read-out: Activity
[9] = Cytotoxicity against human neutrophils assessed as reduction in cell viability at 30 uM measured after 24 hrs by MTT assay relative to control; type: toxicity, cell-based; details: neutrophil; outline: as §1

Compound `C=CCN1CCc2cc(OC)c(OC)cc2C1/C=C/c1ccccc1` (centres undefined) has a Ratio Ki (Homo sapiens) of 6.58, a Ki [1] of 1170 nM and a pKi [1] of 5.942. The Ki [2] was 7.68 µM and the pKi [2] was 5.133.
In the case of `Oc1cc2c3c(c1O)C(c1ccccc1)CC3NCC2` (centres undefined), the Activity [3] is reported as 0.08%, the Activity [4] is reported as “Non-Toxic” and the Activity [5] is reported as 0.05%. The Activity [6] was 4.53%, the Activity [7] was “Non-Toxic” and the viability at 24 h, 30 µM [8] was 95.3%. The Activity [9] was “Non-Toxic”.
Work on `COc1cc2c(cc1OC)C(/C=C/c1ccccc1)N(C)CC2` (centres undefined) yielded a Ratio Ki (Homo sapiens) of 14.2, a Ki [1] of 436 nM and a pKi [1] of 6.376. It also gave a Ki [2] of 6.2 µM and a pKi [2] of 5.251.
`COc1cc2c(cc1OC)C(/C=C/c1ccccc1)NCC2` (centres undefined) showed a Ratio Ki (Homo sapiens) of 0.74, a Ki [1] of 6180 nM and a pKi [1] of 5.244. The Ki [2] was 4.56 µM and the pKi [2] was 5.36.
For `NCCc1ccc(O)c(O)c1` [DOPAMINE], the Ratio Ki (Homo sapiens) was 0.98, the Ki [1] was 560 nM and the pKi [1] was 6.837. It also gave a Ki [2] of 0.55 µM and a pKi [2] of 6.26.
With `CN1CCc2cc(O)c(O)cc2C1/C=C/c1ccccc1` (centres undefined) the Activity [3] was 3.24%, the Activity [4] was “Non-Toxic” and the Activity [5] was 0.12%. For the same compound, the Activity [6] was 6.94%, the Ratio Ki (Homo sapiens) was 55.9 and the Activity [7] was “Non-Toxic”. The Ki [1] was 57 nM, the pKi [1] was 7.264 and the viability at 24 h, 30 µM [8] was 89.7%. For the same compound, the Activity [9] was “Non-Toxic”, the Ki [2] was 3.19 µM and the pKi [2] was 5.498.
With `C=CCN1CCc2cc(O)c(O)cc2C1/C=C/c1ccccc1` (centres undefined) the Activity [3] was 0.15%, the Activity [4] was “Non-Toxic” and the Activity [5] was 0.16%. For the same compound, the Activity [6] was 6.11%, the Ratio Ki (Homo sapiens) was 147 and the Activity [7] was “Non-Toxic”. For the same compound, the Ki [1] was 41 nM, the pKi [1] was 7.408 and the viability at 24 h, 30 µM [8] was 93.6%. For the same compound, the Activity [9] was “Non-Toxic”, the Ki [2] was 6.04 µM and the pKi [2] was 5.267.
For `C/C=C/C1c2cc(OC)c(OC)cc2CCN1C` (centres undefined), the Ratio Ki (Homo sapiens) was 1.24, the Ki [1] was 14700 nM and the pKi [1] was 4.833. For the same compound, the Ki [2] was 18.3 µM and the pKi [2] was 4.74.
`C/C=C/C1NCCc2cc(O)c(O)cc21` (centres undefined) showed a Ratio Ki (Homo sapiens) of 126, a Ki [1] of 458 nM and a pKi [1] of 6.352. For the same compound, the Ki [2] was 57.7 µM and the pKi [2] was 4.246.
Work on `C/C=C/C1NCCc2cc(OC)c(OC)cc21` (centres undefined) yielded a Ratio Ki (Homo sapiens) of 5.15, a Ki [1] of 8860 nM and a pKi [1] of 5.059. It also gave a Ki [2] of 45.6 µM and a pKi [2] of 4.347.
With `CN1CCc2cc(O)c(O)c3c2C1CC3c1ccccc1` (centres undefined) the Activity [3] was 0.15%, the Activity [4] was “Non-Toxic” and the Activity [5] was 3.06%. For the same compound, the Activity [6] was 5.05%, the Activity [7] was “Non-Toxic” and the viability at 24 h, 30 µM [8] was 94.7%. For the same compound, the Activity [9] was “Non-Toxic”.
For `C=CCN1CCc2cc(O)c(O)cc2C1/C=C/C` (centres undefined), the Activity [3] was 0.28%, the Activity [4] was “Non-Toxic” and the Activity [5] was 0.11%. For the same compound, the Activity [6] was 0.1%, the Ratio Ki (Homo sapiens) was 95.2 and the Activity [7] was “Non-Toxic”. The Ki [1] was 18 nM, the pKi [1] was 7.749 and the viability at 24 h, 30 µM [8] was 93.5%. For the same compound, the Activity [9] was “Non-Toxic”, the Ki [2] was 1.71 µM and the pKi [2] was 5.766.
For `C=CCN1CCc2cc(O)c(O)c3c2C1CC3c1ccccc1` (centres undefined), the Activity [3] was 6.86%, the Activity [4] was “Non-Toxic” and the Activity [5] was 0.33%. For the same compound, the Activity [6] was 3.03%, the Activity [7] was “Non-Toxic” and the viability at 24 h, 30 µM [8] was 89.9%. For the same compound, the Activity [9] was “Toxic”.
`C=CCN1CCc2cc(OC)c(OC)cc2C1/C=C/C` (centres undefined) gave a Ratio Ki (Homo sapiens) of 2.72, a Ki [1] of 13800 nM and a pKi [1] of 4.86. For the same compound, the Ki [2] was 37.6 µM and the pKi [2] was 4.432.
In the case of `C/C=C/C1c2cc(O)c(O)cc2CCN1C` (centres undefined), the Activity [3] is reported as 3.95%, the Activity [4] is reported as “Non-Toxic” and the Activity [5] is reported as 0.3%. For the same compound, the Activity [6] was 2.43%, the Ratio Ki (Homo sapiens) was 17.9 and the Activity [7] was “Non-Toxic”. It also gave a Ki [1] of 72 nM, a pKi [1] of 7.181 and a viability at 24 h, 30 µM [8] of 93.3%. The Activity [9] was “Non-Toxic”, the Ki [2] was 1.29 µM and the pKi [2] was 5.897.
For `Oc1cc2c(cc1O)C(/C=C/c1ccccc1)NCC2` (centres undefined), the Ratio Ki (Homo sapiens) was 6.73, the Ki [1] was 1420 nM and the pKi [1] was 5.869. For the same compound, the Ki [2] was 9.57 µM and the pKi [2] was 5.048.
